Molecular target: GABA-A receptor; anion channel
Test: Concentration to inhibit [3H]flunitrazepam binding to rat cerebral cortical membrane
Method in brief: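 Rat cerebral cortex homogenized in 50 mM Tris-HCl pH 7.4, centrifuged 20000g 20 min at 4 °C, washed three times, resuspended in 50 volumes. Triplicate incubations with [3H]flunitrazepam (~1 nM final) at 4 °C for 120 min, ended by GF/B filtration and ice-cold buffer washes. Nonspecific binding defined with 10 μM unlabeled flunitrazepam.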

SMILES	IC50 [µM]
COc1ccc(-n2nc3c4ccccc4c[n+](Cc4ccccc4)c3c2[O-])cc1	> 2
[O-]c1c2c(nn1-c1ccc(F)cc1)c1ccccc1c[n+]2Cc1ccccc1	> 2
[O-]c1c2c(nn1-c1ccccc1)c1ccccc1c[n+]2Cc1ccccc1	> 2
c1ccc2c(c1)cnc1c3ccccc3[nH]c21	> 2
O=c1c2ncc3ccccc3c2[nH]n1-c1ccccc1	> 2
[O-]c1c2c(nn1-c1ccc(Cl)cc1)c1ccccc1c[n+]2Cc1ccccc1	> 2
COc1ccc(-n2nc3c4ccccc4[nH]cc-3c2=O)cc1	0.0009

Results, then the compound that gave them:

IC50 [µM]	SMILES
> 2	Clc1c2ncc3ccccc3c2nn1-c1ccccc1
> 2	COc1ccc(-n2[nH]c3c(ncc4ccccc43)c2=O)cc1
> 2	O=c1c2ncc3ccccc3c2[nH]n1-c1ccc(F)cc1
> 2	Sc1c2ncc3ccccc3c2nn1-c1ccccc1
> 2	Oc1c2ncc3ccccc3c2nn1-c1ccc(Cl)cc1
